Measured values from ChEMBL document CHEMBL2331556, “Evidence for the involvement of descending pain-inhibitory mechanisms in the antinociceptive effect of hecogenin acetate” (J Nat Prod, 2013).
Active and inactive are the calls of the source.

Legend:
Mus musculus [1] = assay: Antinociceptive activity in Swiss webster mouse assessed as increase in latency response at 5 mg/kg sc administered 40 mins prior to test measured for 3 hrs by warm water-tail flick test; type: functional, organism-based; parameters: dose 5 mg/kg
Procedure, shortened: (§1)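 Mice habituated to a restraint cylinder 20 min/day for 5 days. Tail tip (2 cm) immersed in 50 ± 0.5 °C water; tail-withdrawal latency recorded, 16 s cut-off. Latency taken at baseline and up to 7 h after dosing. Vehicle Tween 20 5%. Means ± SEM, n = 6 mice/group; repeated-measures two-way ANOVA with Bonferroni post hoc.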

Mus musculus [2] = assay: Toxicity in Swiss webster mouse assessed as decrease in time stayed on rotarod at 10 mg/kg, ip measured after 30 mins by rotarod test; type: organism-based; parameters: dose 10 mg/kg, route intraperitoneal; settings: in vivo, 0.5 h
Mus musculus [3] = assay: Antinociceptive activity in Swiss webster mouse assessed as latency response at 40 mg/kg, ip administered 30 mins after 2 mg/kg, ip KATP channel blocker, glibenclamide challenge measured up to 7 hrs by warm water-tail flick test; type: functional, organism-based; procedure, shortened: as §1
Mus musculus [4] = assay: Antinociceptive activity in Swiss webster mouse assessed as latency response at 40 mg/kg, ip administered 15 mins after 0.5 mg/kg, sc kappa-opioid receptor antagonist, nor-BNI challenge measured up to 7 hrs by warm water-tail flick test; type: functional, organism-based; procedure, shortened: as §1
Mus musculus [5] = assay: Antinociceptive activity in Swiss webster mouse assessed as latency response at 40 mg/kg, ip administered 30 mins prior to 1 mg/kg, ip mu-opioid receptor antagonist, CTOP challenge measured up to 7 hrs by warm water-tail flick test; type: functional, organism-based; procedure, shortened: as §1
Mus musculus [6] = assay: Antinociceptive activity in ip dosed Swiss webster mouse assessed as increase in latency response […] by warm water-tail flick test; type: functional, organism-based
Mus musculus [7] = assay: Toxicity in Swiss webster mouse assessed as effect on motor performance at 40 mg/kg, ip measured after 30 mins by rotarod test; type: organism-based; parameters: dose 40 mg/kg, route intraperitoneal; settings: in vivo, 0.5 h
Procedure, shortened: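 Rotarod. Mice pre-selected 24 h earlier; those failing to stay on the bar for two consecutive 120 s periods were excluded. Dosing ip: test agent 40 mg/kg, or vehicle (Tween 20 5%, 200 μL). Time on rod recorded up to 120 s and reported as group mean time (s). n = 6/group; ANOVA with Tukey post hoc.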

Mus musculus [8] = assay: Antinociceptive activity in Swiss webster mouse assessed as latency response at 40 mg/kg, ip administered 5 mins after 3 mg/kg, sc delta-opioid receptor antagonist, naltrindole challenge measured up to 7 hrs by warm water-tail flick test; type: functional, organism-based; procedure, shortened: as §1
Mus musculus [9] = assay: Antinociceptive activity in Swiss webster mouse assessed as latency response at 40 mg/kg, ip administered 15 mins after 5 mg/kg, ip nonselective opioid receptor antagonist, naloxone challenge measured up to 7 hrs by warm water-tail flick test; type: functional, organism-based; procedure, shortened: as §1
Mus musculus [10] = assay: Activation of neurons in Swiss webster mouse periaqueductal gray assessed as increase in number of Fos-positive cells at 5 to 40 mg/kg, ip measured after 2 hrs by immunohistochemical analysis; type: functional, organism-based
Procedure, shortened: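 Mice given 5, 10, 20 or 40 mg/kg ip or vehicle, perfused 2 h later. Frozen 20 μm transverse periaqueductal gray sections: PBS washes, 0.1 M glycine, blocked in 1% BSA, overnight rabbit anti-Fos, then 1 h Alexa Fluor 594 anti-rabbit. No-primary control included. Fos-positive cells counted; n = 6/group; ANOVA with Tukey post hoc.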

Compound: CN1CC[C@]23c4c5ccc(O)c4O[C@H]2[C@@H](O)C=C[C@H]3[C@H]1C5
- Activity (Mus musculus [1]): Active

Compound: CN1C(=O)CN=C(c2ccccc2)c2cc(Cl)ccc21 [DIAZEPAM]
- Activity (Mus musculus [2]): Toxic

Compound: CC(=O)O[C@H]1CC[C@@]2(C)[C@@H](CC[C@@H]3[C@@H]2CC(=O)[C@]2(C)[C@@H]4[C@H](C[C@@H]32)O[C@]2(CC[C@@H](C)CO2)[C@H]4C)C1 [HECOGENIN ACETATE]
- Activity (Mus musculus [3]): inactive
- Activity (Mus musculus [4]): inactive
- Activity (Mus musculus [5]): inactive
- Activity (Mus musculus [6]): Dose-dependent effect
- Activity (Mus musculus [7]): Non-toxic
- Activity (Mus musculus [8]): inactive
- Activity (Mus musculus [9]): inactive
- Activity (Mus musculus [10]): Active
